Results reported in ChEMBL document CHEMBL1142049, “1-(1-Naphthyl)piperazine as a novel template for 5-HT6 serotonin receptor ligands” (Bioorg Med Chem Lett, 2005).

Key:
[1] = target: T1, 5-hydroxytryptamine receptor 6 (Homo sapiens, UniProt P50406); assay: Binding affinity against 5 Hydroxy tryptamine 6 receptor
In short: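 Human 5-HT6 cDNA transiently expressed in HEK-293 cells, switched to dialyzed-serum medium, harvested 75 h post-transfection, PBS-washed and frozen as pellets. Nonspecific binding defined with 10 µM clozapine. Ki values from triplicate determinations.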

[2] = target: T1, 5-hydroxytryptamine receptor 6; assay: Binding affinity against 5-hydroxy tryptamine 6 receptor
In short: (§1)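 Human 5-HT6 cDNA transiently expressed in HEK-293 cells, switched to dialyzed-serum medium, harvested 75 h post-transfection, PBS-washed and frozen as pellets. [3H]LSD (1 nM final) displaced by unlabeled ligand (1–10,000 nM), 90 min at room temperature in 50 mM Tris-Cl, 10 mM MgCl2, 0.1 mM EDTA, pH 7.40. Nonspecific binding defined with 10 µM clozapine. Ki values from triplicate determinations.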

[3] = target: T1, 5-hydroxytryptamine receptor 6; assay: Binding affinity against 5-hydroxytryptamine 6 receptor; in short: as §1
[4] = target: T1, 5-hydroxytryptamine receptor 6; assay: pA2 against 5-Hydroxytryptamine 6 receptor

T1 sequence (P50406 whole entry): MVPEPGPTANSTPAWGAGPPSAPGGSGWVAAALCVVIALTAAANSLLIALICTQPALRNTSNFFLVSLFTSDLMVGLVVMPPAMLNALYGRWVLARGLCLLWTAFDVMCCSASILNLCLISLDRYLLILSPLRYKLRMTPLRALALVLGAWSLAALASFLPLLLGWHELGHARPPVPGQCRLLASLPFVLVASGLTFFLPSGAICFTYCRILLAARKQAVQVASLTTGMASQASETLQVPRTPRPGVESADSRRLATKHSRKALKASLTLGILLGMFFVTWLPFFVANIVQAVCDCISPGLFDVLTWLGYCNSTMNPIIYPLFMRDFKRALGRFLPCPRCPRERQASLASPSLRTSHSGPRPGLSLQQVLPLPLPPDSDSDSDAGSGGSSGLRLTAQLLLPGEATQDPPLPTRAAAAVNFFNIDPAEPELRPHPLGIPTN

Row | SMILES | Ki [1] [nM] | further results
1 | Brc1ccc(N2CCNCC2)c2ccccc12 | 54 | –
2 | Nc1ccc(S(=O)(=O)c2cc(Br)nc(N3CCCC3)c2)cc1 | ~1 | –
3 | c1ccc2c(N3CCNCC3)cccc2c1 | – | Ki [2]: 120 nM; Ki [3]: 100 nM
4 | O=S(=O)(c1ccccc1)c1ccc(N2CCNCC2)c2ccccc12 | 3.8 | pA2 [4]: 7.5
5 | Nc1ccc(S(=O)(=O)c2cc(Br)nc(N3CCNCC3)c2)cc1 | ~0.1 | –
6 | Nc1ccc(S(=O)(=O)c2cccc3ccccc23)cc1 | 34 | –
7 | c1ccc(-c2cc(N3CCNCC3)c3ccccc3c2)cc1 | 9.3 | –
8 | COc1ccccc1N1CCNCC1 | 1.2 | –
9 | c1ccc(-c2ccc(N3CCNCC3)c3ccccc23)cc1 | 190 | –
10 | O=C(c1ccccc1)c1ccc(N2CCNCC2)c2ccccc12 | 57 | –
11 | Nc1ccc(S(=O)(=O)c2ccc(N3CCNCC3)c3ccccc23)cc1 | 0.9 | –
12 | CCc1cc(N2CCNCC2)c2ccccc2c1 | 21 | –
13 | c1ccc(Cc2ccc(N3CCNCC3)c3ccccc23)cc1 | 35 | –
14 | O=S(=O)(c1ccc(NO)cc1)c1cccc2ccccc12 | 63 | –
